According to ChEMBL document CHEMBL2429813, “Phomapyrrolidones A-C, antitubercular alkaloids from the endophytic fungus Phoma sp. NRRL 46751” (J Nat Prod, 2013):
≈ marks a conversion by molar mass, not a printed value. Calls of active or inactive are those of the source. The rule behind the calls is not given here.

What was measured:
[1] = test system: MDA-MB-231; assay: Cytotoxicity against human MDA-MB-231 cells at 5 uM after 72 hrs by Alamar blue assay; assay type: functional, cell-based
Outline: (§1)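 The human cancer cell panel was assayed by resazurin (alamarBlue) read-out, with 5.0 μM as the highest concentration tested and doxorubicin as the positive control. The procedure follows an earlier report.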

[2] = test system: PC-3M; assay: Cytotoxicity against human PC3M cells at 5 uM after 72 hrs by Alamar blue assay; assay type: functional, cell-based; outline: as §1
[3] = test system: SF-268; assay: Cytotoxicity against human SF268 cells at 5 uM after 72 hrs by Alamar blue assay; assay type: functional, cell-based; outline: as §1
[4] = test system: NCI-H460; assay: Cytotoxicity against human NCI-H460 cells at 5 uM after 72 hrs by Alamar blue assay; assay type: functional, cell-based; outline: as §1
[5] = test system: MCF7; assay: Cytotoxicity against human MCF7 cells at 5 uM after 72 hrs by Alamar blue assay; assay type: functional, cell-based; outline: as §1
[6] = test system: Vero; assay: Cytotoxicity against African green monkey Vero cells after 72 hrs by MTS-PMS assay; assay type: cell-based; conditions: Chlorocebus sabaeus
Outline: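 Vero cells were assayed by MTS-PMS colorimetric read-out, with rifampin as the positive control. The procedure follows an earlier report. Values are given as IC50.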

[7] = test system: Mycobacterium tuberculosis; assay: Antitubecular activity against Mycobacterium tuberculosis […] assessed as growth inhibition by low oxygen recovery assay; assay type: functional
Outline: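 Non-replicating M. tuberculosis […] under low-oxygen conditions, with growth assessed on recovery (LORA). Endpoint was MIC, in μg/mL with μM in parentheses. Rifampin and isonicotinylhydrazine were the positive controls.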

[8] = test system: Mycobacterium tuberculosis; assay: Antitubecular activity against Mycobacterium tuberculosis […] assessed as growth inhibition after 4 days by microplate Alamar blue assay; assay type: functional; conditions: 96 h
Outline: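 Replicating M. tuberculosis […] cultures in microplate alamar blue (resazurin) format. MIC was read out and reported in μg/mL, with μM in parentheses. Rifampin and isonicotinylhydrazine served as positive controls.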

Compound | Activity [1] | Activity [2] | Activity [3] | Activity [4] | Activity [5] | IC50 [6] [µM] | MIC [7] [µg/mL] | MIC [8] [µg/mL]
CC1=C[C@@]2(C)C(=C(C)[C@H]3[C@H]4C[C@@H](C)C[C@@H](C)[C@@H]4[C@@H]4Oc5ccc(cc5)C[C@@H]5C(=O)NC(=O)[C@H]5C(=O)[C@H]2[C@H]43)[C@H]1C | inactive | inactive | inactive | inactive | inactive | 33.6 | 41.1 (≈ 77.9 µM) | 20.1 (≈ 38.1 µM)
CC1=C[C@@]2(C)C(=C(C)[C@H]3[C@H]4C[C@@H](C)C[C@@H](C)[C@@H]4[C@@H]4Oc5ccc(cc5)CC5(O)NC(=O)C6(O[C@H]56)C(=O)[C@H]2[C@H]43)[C@H]1C (some centres not stated) | inactive | inactive | inactive | inactive | inactive | 35.7 | 13.4 (≈ 24.6 µM) | 5.2 (≈ 9.56 µM)
NNC(=O)c1ccncc1 [ISONIAZID] |  |  |  |  |  |  | > 17.5 | 0.03 (≈ 0.219 µM)
CO[C@H]1/C=C/O[C@@]2(C)Oc3c(C)c(O)c4c(O)c(c(/C=N/N5CCN(C)CC5)c(O)c4c3C2=O)NC(=O)/C(C)=C\C=C\[C@H](C)[C@H](O)[C@@H](C)[C@@H](O)[C@@H](C)[C@H](OC(C)=O)[C@@H]1C [RIFAMPIN] |  |  |  |  |  | 132 | 0.1 (≈ 0.122 µM) | 0.07 (≈ 0.0851 µM)
CC1=C[C@@]2(C)C(=C(C)[C@H]3[C@H]4C[C@@H](C)C[C@@H](C)[C@@H]4[C@@H]4Oc5ccc(cc5)C[C@@H]5C(=O)N(C)C(=O)[C@H]5C(=O)[C@H]2[C@H]43)[C@H]1C | inactive | inactive | inactive | inactive | inactive | 145 | > 100 | > 100
CC1=C[C@@]2(C)C(=C(C)[C@H]3[C@H]4C[C@@H](C)C[C@@H](C)[C@@H]4[C@@H]4Oc5ccc(cc5)C[C@H]5C(=O)NC(=O)[C@@H]5C(=O)[C@H]2[C@H]43)[C@H]1C | inactive | inactive | inactive | inactive | inactive | 32.4 | 15.4 (≈ 29.2 µM) | 5.9 (≈ 11.2 µM)
